# PHOSPHO1 inh: PubChem AID 1565 | Phosphoethanolamine/phosphocholine phosphatase (Homo sapiens), Q8TCT1 | recombinant PHOSPHO1, absorbance phosphatase assay | inhibition, % at 13.3 µM | actives 1.1% (n = 290,000); in the data active means inhibition above about 60%
# MrgX1 agonist: agonists of human MrgX1 receptor, primary screen, HEK293 cells, Fluo-4 calcium flux | B-score at 10 µM | Fluo-4 calcium fluorescence, agonist mode; active compounds read high | actives 0.44% (n = 310,000);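 active means calcium response B-score plate-corrected fluorescence ratio at least 3 library SD, with starting fluorescence B-score inside 5 SD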
# Target sequence (Q96LB2 whole entry, looked up): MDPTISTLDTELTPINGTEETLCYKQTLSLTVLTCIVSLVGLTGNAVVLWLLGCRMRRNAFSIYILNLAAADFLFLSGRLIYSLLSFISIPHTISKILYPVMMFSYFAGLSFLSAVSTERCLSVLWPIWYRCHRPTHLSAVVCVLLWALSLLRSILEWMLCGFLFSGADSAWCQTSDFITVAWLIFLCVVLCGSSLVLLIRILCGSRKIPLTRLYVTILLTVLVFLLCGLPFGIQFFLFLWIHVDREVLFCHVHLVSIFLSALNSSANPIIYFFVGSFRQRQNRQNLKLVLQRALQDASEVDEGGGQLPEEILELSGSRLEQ
#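 Material: HEK293 cells stably expressing human MrgX1 receptor | Quantity: 15,000 cells per well | Times: Cells plated overnight, dye loaded 0.5 h 37 °C, 0.5 h room temperature | Measured by: Kinetic Fluo-4 NW fluorescence of intracellular calcium | Control set: Positive and negative controls per plate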
# MrgX1 allo act: positive allosteric modulators of MrgX1, primary screen, HEK293 cells, Fluo-4 calcium flux; FDSS; active compounds read high; B-score at 10 µM; actives 0.63% (n = 310,000); AID 588675, 2011;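 active means plate-corrected calcium response at least 3 library SD above typical, normal starting fluorescence, not activating the receptor alone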;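 further: compound read alongside a low EC10 to EC30 dose of BAM8-22 agonist; peak minus trough fluorescence over baseline measured at the second addition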
# RGS4 inh: RGS4 inhibitors, primary screen, cell-based, HEK293 M3R inducible RGS4, calcium flux; Regulator of G-protein signaling 4 (Homo sapiens), P49798; Fluo-4 calcium flux; active compounds read high; triggered by carbachol at its EC20; actives 0.45% (n = 310,000); B-score at 10 µM;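 active means B-score, a plate-corrected calcium signal, over three deviations above library mean, with baseline fluorescence within five deviations of library mean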;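 further: RGS4 expression induced by doxycycline in cells with stable M3 receptor; B-score is computed from the integrated fluorescence ratio over baseline after carbachol; higher B-score means a larger calcium signal and so more RGS4 inhibition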
# Target sequence (P49798 whole entry, looked up): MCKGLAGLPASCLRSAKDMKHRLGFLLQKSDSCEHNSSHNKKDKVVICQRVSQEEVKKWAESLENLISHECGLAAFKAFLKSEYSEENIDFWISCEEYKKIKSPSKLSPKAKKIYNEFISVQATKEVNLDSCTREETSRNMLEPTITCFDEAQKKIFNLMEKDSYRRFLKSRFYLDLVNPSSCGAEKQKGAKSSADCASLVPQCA
# MrgX1 antag: antagonists of human MrgX1 receptor, primary screen, HEK293 cells, Fluo-4 calcium flux. Mas-related G-protein coupled receptor member X1 (Homo sapiens), Q96LB2. BAM8-22 antagonism; active compounds read low. B-score at 10 µM. actives 1.3% (n = 310,000). AID 588676, 2011;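 active means calcium-response B-score plate-corrected more than 3 library SD below zero, starting fluorescence within 5 deviations, no agonist response on first addition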;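 further: peak minus trough fluorescence over baseline after final BAM8-22 challenge near maximal dose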
# RGS4 act: RGS4 potentiators or activators, primary screen, cell-based, HEK293 M3R inducible RGS4, calcium flux; carbachol calcium flux Fluo4; active compounds read low; B-score at 10 µM; actives 0.92% (n = 310,000); AID 463111, 2010;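 active means B-score of the integrated calcium signal more than 4 SD below the library mean, with starting fluorescence not abnormally high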;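 further: negative B-score means reduced calcium response which marks RGS4 activation or potentiation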
#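 System – HEK293 FlpIn-TREx cells, stable M3R, doxycycline-inducible RGS4 · Reagent – ECmax carbachol challenge · Times – compound preincubation 20 min at room temperature before agonist · Technique – Fluo4 fluorescence kinetic imaging of calcium · Measure – B score of integrated Fluo4 ratio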
# * marks the source's active call; other numbers are inactive results; i = inactive; nt = not tested or not shown. In the library only some 4.5% were active in any assay of this set; here they are far more common.
SMILES,PHOSPHO1 inh,MrgX1 agonist,MrgX1 allo act,RGS4 inh,MrgX1 antag,RGS4 act
NC(=O)c1c(N)sc2c1CCCC2,92*,i,i,i,i,i
O=C(/C(=C(\[O-])c1ccccc1)[n+]1ccc2ccccc2c1)c1ccc([N+](=O)[O-])cc1,-7,i,i,i,-5.7*,i
COc1ccc2[nH]cc(CCNC(=O)CCC3CCCCC3)c2c1,19,i,i,i,i,i
CCc1cc(C(=O)OC)c(NC(=O)CSc2nccn2C)s1,38,i,i,i,i,i
CCC1=NN(C(=O)c2ccc(Br)cc2)C(O)(c2ccccc2)C1 (stereo not drawn),-5,30*,i,i,i,i
NS(=O)(=O)c1ccc(NC(=O)COC(=O)CCc2ccc(S(=O)(=O)N3CCOCC3)cc2)cc1,33,i,i,i,i,i
COc1ccc(Br)c(C(=O)NCC2CCCCC2)c1,28,i,i,i,i,i
CCN=c1scc(-c2ccco2)n1/N=C/c1ccc(OC)c(O)c1,-7,i,i,i,i,i
CC1CCCCN1CC(=O)Nc1ccc2c(c1)OC(F)(F)O2 (stereo not drawn),57,i,i,i,i,i
NC(=O)C1CCN(c2cc(Cl)nc(N)n2)CC1,20,i,i,i,i,i
CCc1ccc2nc3sc(C(=O)N4CCc5ccccc54)c(N)c3cc2c1,-10,i,i,i,-7.7*,i
Cc1ccc(OCCCC(=O)NC2CCCCC2)cc1,18,i,i,i,i,i
COc1ccc(OCCc2nnc(N)s2)cc1,62*,i,i,i,i,i
COCCCN=C(c1ccco1)n1c(=S)nc(-c2ccco2)n(CCCOC)c1=S,98*,i,i,i,i,i
O=C(O)c1ccc(NS(=O)(=O)c2cccc(C(=O)Nc3cccc(C(=O)O)c3)c2)cc1,1,i,i,i,i,i
O=C(NC(=O)c1cnccc1C(F)(F)F)Nc1ccccc1,45,i,i,i,i,i
CSc1ccc(/C=C2/C(=N)N3N=C(CC(=O)N4CCCC4)SC3=NC2=O)cc1,28,31*,i,i,i,i
NNC(=O)Nc1cccc(C(F)(F)F)c1,18,i,12*,i,i,i
O=C(Cn1nnc(-c2ccccc2)n1)Nc1cccc(S(=O)(=O)N2CCCC2)c1,nt,i,i,i,i,i
O=C(NC(=S)NC1CC1)c1cccnc1,-15,i,i,i,-4.7*,i
NC(=O)CC(NC(=O)Cc1cccc2ccccc12)c1ccc(NCc2ccc(F)c(F)c2)c([N+](=O)[O-])c1 (stereo not drawn),20,i,i,i,i,i
CCN(CC)CCNC(=O)c1ccc(NC(=O)c2cc(-c3ccco3)nc3ccccc23)cc1,10,i,i,i,i,i
O=C(O)/C=C/c1cnc2ccccc2n1,37,i,i,i,i,i
COc1ccc(NS(=O)(=O)c2ccc(N3CCCC3)c(NC(=S)Nc3cccc(S(=O)(=O)N(C)C)c3)c2)cc1,64*,i,i,i,i,i
COc1cccc(O)c1CN1CCCC(C(=O)c2cccc(C(F)(F)F)c2)C1 (stereo not drawn),5,i,i,i,i,-7.5*
SMILES,PHOSPHO1 inh,MrgX1 agonist,MrgX1 allo act,RGS4 inh,MrgX1 antag,RGS4 act
Cc1cc(-c2ccccc2)nc(N/N=C/c2ccc(O)cc2O)n1,39,i,i,i,i,-7.2*
CSc1sc(C(=O)NN)c2c1C(O)CCC2 (stereo not drawn),nt,i,i,i,i,i
COc1ccc(Nc2nc(NN)nc(Nc3ccc(OC)cc3)n2)cc1,3,i,i,i,i,i
O=C(c1cc(-c2ccccc2)nc2ccccc12)N1CCN(c2ccccc2O)CC1,43,i,i,i,i,-7.1*
CN(C)/C=C1\SC(=S)N(c2ccc(Br)cc2)C1=O,48,i,i,i,-4.9*,i
O=[N+]([O-])c1ccc(Cl)c(/C=N/n2c(C3CCCCC3)n[nH]c2=S)c1,103*,i,i,i,i,i
Cc1ccc(N=Cc2cc(Br)cc(Cl)c2O)cc1,2,i,i,i,i,i
Cc1ccc(C)c(C(=O)CSc2n[nH]c(C)n2)c1,47,i,i,i,i,i
C[C@H](NC(=O)[C@@H]1CSC2c3ccccc3C(=O)N21)C(=O)NC1CCCCC1 (stereo partly drawn),38,i,i,i,i,i
CCOC(=O)c1nn(-c2ccc3c(c2)CCN3C(C)=O)cc1O,23,i,i,i,i,i
COc1ccc(OC)c(N(CC(=O)Nc2ccc3c(c2)OCO3)S(=O)(=O)c2ccccc2)c1,-10,i,i,i,i,i
Cc1cc(NC(=O)C(C)Oc2ccccc2)no1 (stereo not drawn),13,i,i,i,i,i
CC(O)CNc1nc2ccccc2n1CC(=O)NCC(F)(F)F (stereo not drawn),73*,i,i,i,i,i
Cc1ccc([N+](=O)[O-])cc1S(=O)(=O)Nc1ccc(-c2ccc(N3CCCC3)nn2)cc1,nt,i,16*,i,i,i
O=C(COC(=O)c1c2ccccc2cc2ccccc12)Nc1ncc(C(F)(F)F)cc1Cl,-3,i,i,i,i,-7*
COc1cc(C=O)ccc1Oc1nnnn1-c1ccc(C(N)=O)cc1,2,i,i,i,i,i
CCOC(=O)N1CCN(c2c(N3CCOCC3)c(=O)c2=O)CC1,7,i,i,i,i,i
O=C(CSCc1c(Cl)cccc1Cl)N1CCOCC1,10,i,i,i,i,i
COc1cc2c(=O)n(CC3CCCO3)c(=O)n(CC(=O)Nc3ccccc3)c2cc1OC (stereo not drawn),-6,i,i,i,i,i
COc1ccc(-c2nn(-c3ccccc3)cc2/C=N/NC(=O)c2cccc(S(=O)(=O)Nc3ccccc3Cl)c2)cc1,-2,i,i,i,-5*,i
Brc1ccc(-c2cn3c(n2)SCC3)cc1,33,i,i,i,i,i
O=[N+]([O-])c1ccccc1/C=N\N1CCN(c2ccccc2)CC1,34,i,6.9*,i,i,i

# Screening results (PubChem BioAssay)
